Measurements published in ChEMBL document CHEMBL1124475, “The thieno[3,2-c]pyridine and furo[3,2-c]pyridine rings: new pharmacophores with potential antipsychotic activity” (J Med Chem, 1989).
Active and inactive are the calls of the source. The calls are words filed in the database; no cut-off is given here.

Key:
[1] = molecular target: T1, Serotonin 1 (5-HT1) receptor (Rattus norvegicus, UniProt P28564+P30940+P19327+P28565); experiment: Ability to bind at serotonin 5-hydroxytryptamine 1 receptor of rat hippocampus by displacing [3H]5-HT; type: tissue-based
[2] = molecular target: T2, Adrenergic receptor alpha-1 (Rattus norvegicus, UniProt P15823+P23944+P43140); experiment: Ability to bind at alpha-1 adrenergic receptor by displacing [3H]WB-4101; type: protein assay
T2 sequence (P15823 whole entry): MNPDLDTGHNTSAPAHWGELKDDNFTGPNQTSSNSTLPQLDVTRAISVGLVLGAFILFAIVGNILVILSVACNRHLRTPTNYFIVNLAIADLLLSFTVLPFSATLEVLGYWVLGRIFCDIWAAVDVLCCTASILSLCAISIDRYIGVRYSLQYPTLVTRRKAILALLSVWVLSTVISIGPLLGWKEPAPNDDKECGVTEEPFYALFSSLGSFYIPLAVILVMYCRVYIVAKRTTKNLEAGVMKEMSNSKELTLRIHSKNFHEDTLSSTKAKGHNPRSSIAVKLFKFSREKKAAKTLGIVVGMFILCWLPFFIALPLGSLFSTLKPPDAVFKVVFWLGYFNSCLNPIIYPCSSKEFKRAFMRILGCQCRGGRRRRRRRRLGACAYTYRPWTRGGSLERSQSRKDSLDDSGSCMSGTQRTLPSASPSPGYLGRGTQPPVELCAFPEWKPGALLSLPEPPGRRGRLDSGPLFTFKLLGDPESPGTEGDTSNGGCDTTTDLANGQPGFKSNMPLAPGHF
T2 sequence (P23944 whole entry): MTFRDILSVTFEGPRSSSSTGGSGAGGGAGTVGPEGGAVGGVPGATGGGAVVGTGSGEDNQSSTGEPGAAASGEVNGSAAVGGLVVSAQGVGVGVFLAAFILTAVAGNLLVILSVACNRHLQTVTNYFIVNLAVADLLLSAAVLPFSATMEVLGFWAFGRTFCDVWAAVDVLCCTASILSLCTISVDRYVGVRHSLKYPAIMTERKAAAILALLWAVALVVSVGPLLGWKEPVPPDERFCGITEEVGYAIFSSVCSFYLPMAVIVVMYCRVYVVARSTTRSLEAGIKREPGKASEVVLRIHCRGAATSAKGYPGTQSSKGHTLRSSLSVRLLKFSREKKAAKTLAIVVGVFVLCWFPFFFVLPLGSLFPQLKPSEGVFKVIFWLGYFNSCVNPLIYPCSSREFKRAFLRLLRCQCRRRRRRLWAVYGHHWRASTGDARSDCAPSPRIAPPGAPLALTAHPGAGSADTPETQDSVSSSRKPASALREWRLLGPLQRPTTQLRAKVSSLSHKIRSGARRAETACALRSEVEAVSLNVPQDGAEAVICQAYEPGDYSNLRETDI
T2 sequence (P43140 whole entry): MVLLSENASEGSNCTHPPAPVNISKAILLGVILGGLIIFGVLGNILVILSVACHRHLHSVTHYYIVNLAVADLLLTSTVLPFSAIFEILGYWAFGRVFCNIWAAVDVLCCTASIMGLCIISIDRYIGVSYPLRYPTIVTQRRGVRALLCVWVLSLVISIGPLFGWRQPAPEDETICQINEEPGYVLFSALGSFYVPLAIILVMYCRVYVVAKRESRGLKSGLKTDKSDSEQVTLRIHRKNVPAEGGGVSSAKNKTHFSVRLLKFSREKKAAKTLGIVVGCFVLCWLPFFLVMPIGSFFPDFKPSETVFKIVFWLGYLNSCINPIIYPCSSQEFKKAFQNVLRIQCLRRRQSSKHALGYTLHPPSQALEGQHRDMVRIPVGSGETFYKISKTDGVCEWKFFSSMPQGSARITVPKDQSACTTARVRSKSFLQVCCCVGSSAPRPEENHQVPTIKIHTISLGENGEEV
Method in brief: (§1)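 Rat receptor radioligand displacement, five test-ligand concentrations used to calculate IC50, each assay in duplicate. Some compounds determined four times (in duplicate), with mean IC50 reported.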

[3] = molecular target: T3, Adrenergic receptor alpha-2 (Rattus norvegicus, UniProt P22086+P19328+P22909); experiment: Ability to bind at alpha-2 adrenergic receptor by displacing [3H]clonidine; type: protein assay
T3 sequence (P22086 whole entry): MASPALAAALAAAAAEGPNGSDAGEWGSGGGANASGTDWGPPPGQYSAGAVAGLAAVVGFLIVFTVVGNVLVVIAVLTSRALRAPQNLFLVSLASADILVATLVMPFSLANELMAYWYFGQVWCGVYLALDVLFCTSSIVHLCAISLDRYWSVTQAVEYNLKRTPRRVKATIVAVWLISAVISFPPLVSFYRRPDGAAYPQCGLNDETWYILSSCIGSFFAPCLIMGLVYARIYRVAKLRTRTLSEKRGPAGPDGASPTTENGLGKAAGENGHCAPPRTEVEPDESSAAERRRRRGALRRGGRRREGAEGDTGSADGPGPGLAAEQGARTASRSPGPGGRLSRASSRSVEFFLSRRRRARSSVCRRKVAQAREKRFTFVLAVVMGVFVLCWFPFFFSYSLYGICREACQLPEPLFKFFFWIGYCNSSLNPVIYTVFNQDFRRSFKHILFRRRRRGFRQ
T3 sequence (P19328 whole entry): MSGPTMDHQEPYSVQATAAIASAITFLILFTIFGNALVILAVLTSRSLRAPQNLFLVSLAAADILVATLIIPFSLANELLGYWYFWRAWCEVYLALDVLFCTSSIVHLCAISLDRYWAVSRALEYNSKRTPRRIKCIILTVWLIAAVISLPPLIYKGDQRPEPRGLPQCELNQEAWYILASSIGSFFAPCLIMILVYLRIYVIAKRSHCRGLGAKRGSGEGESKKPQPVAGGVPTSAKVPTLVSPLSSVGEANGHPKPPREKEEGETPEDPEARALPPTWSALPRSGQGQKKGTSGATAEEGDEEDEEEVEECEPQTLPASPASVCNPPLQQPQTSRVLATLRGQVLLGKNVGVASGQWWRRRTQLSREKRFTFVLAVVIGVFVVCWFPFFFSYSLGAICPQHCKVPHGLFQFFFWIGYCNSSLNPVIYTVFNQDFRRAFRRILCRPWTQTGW
T3 sequence (P22909 whole entry): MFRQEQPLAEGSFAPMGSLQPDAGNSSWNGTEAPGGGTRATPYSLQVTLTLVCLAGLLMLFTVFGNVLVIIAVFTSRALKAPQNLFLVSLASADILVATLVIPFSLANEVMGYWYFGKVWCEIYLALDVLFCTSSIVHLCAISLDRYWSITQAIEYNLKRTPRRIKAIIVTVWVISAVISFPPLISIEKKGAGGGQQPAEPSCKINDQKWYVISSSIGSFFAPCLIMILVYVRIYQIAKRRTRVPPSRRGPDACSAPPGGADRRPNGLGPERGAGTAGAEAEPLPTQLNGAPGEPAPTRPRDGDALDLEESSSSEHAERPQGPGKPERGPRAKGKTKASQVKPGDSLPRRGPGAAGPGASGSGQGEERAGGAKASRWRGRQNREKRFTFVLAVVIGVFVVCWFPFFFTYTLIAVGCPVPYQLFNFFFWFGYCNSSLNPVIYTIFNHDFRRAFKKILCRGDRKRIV

D(2) dopamine receptor [4] = molecular target: T4, D(2) dopamine receptor (Rattus norvegicus, UniProt P61169); experiment: Ability to bind at Dopamine receptor D2 of rat corpus striatum by displacing [3H]spiperone; method in brief: as §1
Rattus norvegicus [5] = experiment: Approximate effective dose (AED) in inhibition of spontaneous motor activity when administered perorally; type: functional
Method in brief: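 Three groups of five animals, each group at a different dose. Mean log activity count per group compared with vehicle controls, and the difference plotted against log dose. AED taken at the dose giving a 0.3 log-unit (about 2-fold) difference from control.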

Rattus norvegicus [6] = experiment: Conditioned avoidance response (CAR) when administered perorally; type: functional; details: po
[7] = molecular target: T5, Serotonin 2 (5-HT2) receptor (Rattus norvegicus, UniProt P30994+P08909+P14842); experiment: Ability to bind at serotonin 5-hydroxytryptamine 2 receptors of rat cortex by displacing [3H]spiperone
Rattus norvegicus [8] = experiment: Induction of catalepsy in rats when administered perorally; type: functional; details: po
Rattus norvegicus [9] = experiment: Reversal of trifluoperazine-induced catalepsy in rats when administered perorally; Inactive, maximum dose examined was 20 mg/Kg; type: functional, organism-based
Rattus norvegicus [10] = experiment: Blockade of Sidman-avoidance activity in rats when administered perorally; type: functional
Method in brief: (§2)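 Rats trained in once-daily Sidman sessions until stable; non-learners after 3 days replaced. Twelve rats dosed 30 min before session. Each rat compared with mean of its previous three drug-free days by paired t test. Testing continued to minimally effective dose; maximum usually 100 mg/kg. MED is mean over 12 animals.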

Mus musculus = experiment: Blockade of apomorphine-induced climbing in mice when administered perorally
[11] = molecular target: T1, Serotonin 1 (5-HT1) receptor; experiment: Ability to bind at 5-hydroxytryptamine 1 receptor of rat hippocampus by displacing [3H]5-HT; type: tissue-based; method in brief: as §1
[12] = molecular target: T2, Adrenergic receptor alpha-1; experiment: Ability to bind at Alpha-1 adrenergic receptor by displacing [3H]WB-4101; type: protein assay
D(2) dopamine receptor [13] = molecular target: T4, D(2) dopamine receptor; experiment: Ability to bind at dopamine receptor D2 of rat corpus striatum by displacing [3H]spiperone
Rattus norvegicus [14] = experiment: Blockade of apomorphine-induced stereotypy in rats when administered perorally; type: functional; details: po
Rattus norvegicus [15] = experiment: Reversal of trifluoperazine-induced catalepsy in rats when administered perorally; Inactive; type: functional, organism-based
Rattus norvegicus [16] = experiment: Blockade of Sidman-avoidance activity in rats when administered perorally; Inactive; type: functional, organism-based; method in brief: as §2
[17] = molecular target: T5, Serotonin 2 (5-HT2) receptor; experiment: Ability to bind at 5-hydroxytryptamine 2 receptor of rat cortex by displacing [3H]spiperone

T4 sequence (P61169 whole entry): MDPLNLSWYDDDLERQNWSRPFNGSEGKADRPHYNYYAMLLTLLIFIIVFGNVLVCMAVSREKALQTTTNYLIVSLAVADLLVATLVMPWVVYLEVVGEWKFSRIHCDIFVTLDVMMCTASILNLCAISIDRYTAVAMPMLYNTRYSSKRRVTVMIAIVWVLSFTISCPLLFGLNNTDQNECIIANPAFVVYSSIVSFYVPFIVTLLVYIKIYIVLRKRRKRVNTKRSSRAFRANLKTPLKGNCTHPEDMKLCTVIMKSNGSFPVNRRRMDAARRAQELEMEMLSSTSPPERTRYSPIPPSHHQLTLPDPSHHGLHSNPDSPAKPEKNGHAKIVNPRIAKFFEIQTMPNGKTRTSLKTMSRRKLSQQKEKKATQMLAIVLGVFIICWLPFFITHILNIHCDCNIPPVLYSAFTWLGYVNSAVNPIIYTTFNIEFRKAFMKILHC

`Cl.c1cc2occc2c(N2CCNCC2)n1` gave an IC50 [1] of 150 nM, an IC50 [2] of 426 nM and an IC50 [3] of 144 nM. It also gave an IC50 (D(2) dopamine receptor [4]) of over 1000 nM, an AED (Rattus norvegicus [5]) of 10.7 mg/kg and an ED50 (Rattus norvegicus [6]) of 7.3 mg/kg. It also gave an IC50 [7] of 377 nM.

`CN1CCN(C2=Nc3cc(Cl)ccc3Nc3ccccc32)CC1` [CLOZAPINE] was tested, and the ED50 (Rattus norvegicus [8]) was over 200 mg/kg, the ED50 (Rattus norvegicus [9]) was “inactive” and the MED50 (Rattus norvegicus [10]) was 50 mg/kg. For the same molecule, the MED50 (Mus musculus) was 10 mg/kg.

`Cl.c1cc2sccc2c(N2CCNCC2)n1` showed an IC50 [11] of 71.3 nM, an IC50 [2] of 139 nM and an IC50 [3] of 113 nM. The IC50 (D(2) dopamine receptor [4]) was over 1000 nM, the AED (Rattus norvegicus [5]) was 20.9 mg/kg and the ED50 (Rattus norvegicus [6]) was 28.6 mg/kg. For the same molecule, the IC50 [7] was 141 nM.

`Cl.O=C1SC2(CCCC2)C(=O)N1CCCCN1CCN(c2nccc3ccsc23)CC1` gave an IC50 [11] of 3.7 nM, an IC50 [12] of 36.8 nM and an IC50 (D(2) dopamine receptor [13]) of 418 nM. For the same molecule, the ED50 (Rattus norvegicus [14]) was 46.7 mg/kg, the ED50 (Rattus norvegicus [15]) was “inactive” and the ED50 (Rattus norvegicus [6]) was 43.1 mg/kg. The MED50 (Rattus norvegicus [16]) was “inactive” and the IC50 [17] was 20.2 nM.
